Source: ChEMBL document CHEMBL3286372, “Design, synthesis and structure-activity relationship of novel semi-synthetic flavonoids as antiproliferative agents” (2014)

Assays:
SW-620 = experiment: Growth inhibition of human SW620 cells after 48 hrs by coulter counting analysis; assay type: functional; settings: SW-620, 48 h
In short: (§1)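 Five-dose NCI-60 follow-up, 0.01–100 µM, made from DMSO stock in buffered saline (final DMSO <1%), in duplicate wells. Cells in RPMI 1640 with 10% FBS at 6×10^4 cells/ml, 37 °C, 5% CO2, 48 h. Cells diluted tenfold in saline, Coulter-counted and corrected for dilution. GI50, TGI and LC50 taken from log concentration–percent growth curves.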

CAKI-1 = experiment: Growth inhibition of human CAKI-1 cells after 48 hrs by coulter counting analysis; assay type: functional; settings: CAKI-1, 48 h
In short: (§2)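 NCI five-dose screen at 0.01-100 µM, diluted from DMSO stocks in buffered saline (final DMSO <1%). Cells at 6×10^4 cells/ml in RPMI 1640 with 10% FBS, in duplicate wells, at 37 °C under 5% CO2 for 48 h. Cells diluted tenfold in saline and Coulter-counted. GI50, TGI and LC50 taken from log concentration-growth inhibition curves.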

[1] = molecular target: Cyclin-dependent kinase 2/cyclin E1 (Homo sapiens) (UniProt P24864+P24941); experiment: Inhibition of CDK2/Cyclin E1 (unknown origin) at 20 uM after 30 mins by scintillation counting analysis relative to control; assay type: protein-complex assay
In short: (§3)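 Recombinant kinases, cloned, expressed and purified in-house. Radiometric ³³P-ATP assay with kinase at ~10-50 nM final and 1-5 µg peptide or protein substrate. Compound at 20 µM final, in duplicate. Reaction started by adding ATP, run 30 min at ambient temperature, then spotted on P81 phosphocellulose. Plates washed in 1% phosphoric acid and counted by scintillation. No-substrate blank subtracted. Result is mean % activity change versus DMSO control.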

IGROV-1 = experiment: Growth inhibition of human IGROV1 cells after 48 hrs by coulter counting analysis; assay type: functional; settings: IGROV-1, 48 h; in short: as §2
[2] = Growth inhibition of human BT549 cells after 48 hrs by coulter counting analysis; assay type: functional; settings: BT-549, 48 h; in short: as §2
[3] = Growth inhibition of human HCC2998 cells after 48 hrs by coulter counting analysis; assay type: functional; settings: HCC 2998, 48 h; in short: as §2
K562 = experiment: Growth inhibition of human K562 cells after 48 hrs by coulter counting analysis; assay type: functional; settings: K562, 48 h; in short: as §2
Malme-3M = experiment: Growth inhibition of human MALME-3M cells after 48 hrs by coulter counting analysis; assay type: functional; in short: as §2
SK-MEL-5 = experiment: Growth inhibition of human SK-MEL-5 cells after 48 hrs by coulter counting analysis; assay type: functional; settings: SK-MEL-5, 48 h; in short: as §1
SNB-75 = experiment: Growth inhibition of human SNB75 cells after 48 hrs by coulter counting analysis; assay type: functional; settings: SNB-75, 48 h; in short: as §1
NCI-H226 = experiment: Growth inhibition of human NCI-H226 cells after 48 hrs by coulter counting analysis; assay type: functional; settings: NCI-H226, 48 h; in short: as §1
HOP-62 = experiment: Growth inhibition of human HOP62 cells after 48 hrs by coulter counting analysis; assay type: functional; settings: HOP-62, 48 h; in short: as §2
NCI-H522 = experiment: Growth inhibition of human NCI-H522 cells after 48 hrs by coulter counting analysis; assay type: functional; settings: NCI-H522, 48 h; in short: as §1
[4] = Growth inhibition of human HOP92 cells after 48 hrs by coulter counting analysis; assay type: functional; settings: HOP-92, 48 h; in short: as §2
HCT-116 = experiment: Growth inhibition of human HCT116 cells after 48 hrs by coulter counting analysis; assay type: functional; settings: HCT-116, 48 h; in short: as §2
[5] = Growth inhibition of human MOLT4 cells after 48 hrs by coulter counting analysis; assay type: functional; settings: MOLT-4, 48 h; in short: as §1
ACHN = experiment: Growth inhibition of human ACHN cells after 48 hrs by coulter counting analysis; assay type: functional; in short: as §2
MCF7 = experiment: Growth inhibition of human MCF7 cells after 48 hrs by coulter counting analysis; assay type: functional; settings: MCF7, 48 h; in short: as §2
U-251 = experiment: Growth inhibition of human U251 cells after 48 hrs by coulter counting analysis; assay type: functional; settings: U-251, 48 h
In short: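 NCI five-dose screen, 0.01-100 µM, from DMSO stocks diluted in buffer saline (final DMSO <1%). Cells grown in RPMI 1640 + 10% FBS, seeded at 6×10^4 cells/ml, in duplicate wells. Exposure 48 h at 37 °C, 5% CO2. Cells diluted 10-fold in saline and counted by Coulter counter. GI50 derived from log concentration–percent growth inhibition curves. Controls carried matching PBS/saline/DMSO.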

[6] = Growth inhibition of human OVCAR3 cells after 48 hrs by coulter counting analysis; assay type: functional; settings: OVCAR-3, 48 h; in short: as §1
NCI-H460 = experiment: Growth inhibition of human NCI-H460 cells after 48 hrs by coulter counting analysis; assay type: functional; settings: NCI-H460, 48 h; in short: as §1
786-0 = experiment: Growth inhibition of human 786-0 cells after 48 hrs by coulter counting analysis; assay type: functional; settings: 786-0, 48 h; in short: as §2
A549 = experiment: Growth inhibition of human A549/ATCC cells after 48 hrs by coulter counting analysis; assay type: functional; settings: A549, 48 h; in short: as §2
[7] = Growth inhibition of human RXF393 cells after 48 hrs by coulter counting analysis; assay type: functional; settings: RXF 393, 48 h; in short: as §1
[8] = Growth inhibition of human OVCAR5 cells after 48 hrs by coulter counting analysis; assay type: functional; settings: OVCAR-5, 48 h; in short: as §1
[9] = Growth inhibition of human NCI-ADR-RES cells after 48 hrs by coulter counting analysis; assay type: functional; in short: as §1
KM12 = experiment: Growth inhibition of human KM12 cells after 48 hrs by coulter counting analysis; assay type: functional; settings: KM12, 48 h; in short: as §2
SK-OV-3 = experiment: Growth inhibition of human SKOV3 cells after 48 hrs by coulter counting analysis; assay type: functional; settings: SK-OV-3, 48 h; in short: as §1
NCI-H23 = experiment: Growth inhibition of human NCI-H23 cells after 48 hrs by coulter counting analysis; assay type: functional; settings: NCI-H23, 48 h; in short: as §1
[10] = Growth inhibition of human HCT15 cells after 48 hrs by coulter counting analysis; assay type: functional; settings: HCT-15, 48 h; in short: as §2
[11] = Growth inhibition of human SF539 cells after 48 hrs by coulter counting analysis; assay type: functional; settings: SF-539, 48 h; in short: as §1
M14 = experiment: Growth inhibition of human M14 cells after 48 hrs by coulter counting analysis; assay type: functional; settings: M14, 48 h; in short: as §2
[12] = molecular target: Cyclin-dependent kinase 4/cyclin D1 (Homo sapiens) (UniProt P11802+P24385); experiment: Inhibition of CDK4/Cyclin D1 (unknown origin) at 20 uM after 30 mins by scintillation counting analysis relative to control; assay type: protein-complex assay; in short: as §3
SK-MEL-2 = experiment: Growth inhibition of human SK-MEL-2 cells after 48 hrs by coulter counting analysis; assay type: functional; settings: SK-MEL-2, 48 h; in short: as §1
[13] = Growth inhibition of human OVCAR8 cells after 48 hrs by coulter counting analysis; assay type: functional; settings: OVCAR-8, 48 h; in short: as §1
MDA-MB-435 = experiment: Growth inhibition of human MDA-MB-435 cells after 48 hrs by coulter counting analysis; assay type: functional; settings: MDA-MB-435, 48 h; in short: as §2
[14] = Growth inhibition of human SF295 cells after 48 hrs by coulter counting analysis; assay type: functional; settings: SF-295, 48 h; in short: as §1
HT-29 = experiment: Growth inhibition of human HT-29 cells after 48 hrs by coulter counting analysis; assay type: functional; settings: HT-29, 48 h; in short: as §2

| SMILES | GI50 (SW-620) | GI50 (CAKI-1) | inhibition [1] | GI50 (IGROV-1) | GI50 [2] | GI50 [3] | GI50 (K562) | GI50 (Malme-3M) | GI50 (SK-MEL-5) | GI50 (SNB-75) | GI50 (NCI-H226) | GI50 (HOP-62) | GI50 (NCI-H522) | GI50 [4] | GI50 (HCT-116) | GI50 [5] | GI50 (ACHN) | GI50 (MCF7) | GI50 (U-251) | GI50 [6] | also measured |
| --- | --- | --- | --- | --- | --- | --- | --- | --- | --- | --- | --- | --- | --- | --- | --- | --- | --- | --- | --- | --- | --- |
| COc1c2ccoc2c(/C=C/C=O)c2oc(-c3ccccc3)cc(=O)c12 | 2160 nM | 15400 nM | 6% | 17500 nM | 2880 nM | 16100 nM | 3210 nM | 3470 nM | 3040 nM | 8300 nM | 4140 nM | 2490 nM | 17600 nM | 11500 nM | 1700 nM | 2060 nM | 20800 nM | 2720 nM | 3060 nM | 5190 nM | GI50 (NCI-H460): 11300 nM; GI50 (786-0): 26900 nM; GI50 (A549): 21500 nM; GI50 [7]: 4260 nM; GI50 [8]: 22300 nM; GI50 [9]: 3010 nM; GI50 (KM12): 16500 nM; GI50 (SK-OV-3): 6340 nM; GI50 (NCI-H23): 2440 nM; GI50 [10]: 2520 nM; GI50 [11]: 3590 nM; GI50 (M14): 3320 nM; inhibition [12]: 0%; GI50 (SK-MEL-2): 10600 nM; GI50 [13]: 2860 nM; GI50 (MDA-MB-435): 4830 nM; GI50 [14]: 13600 nM; GI50 (HT-29): 25100 nM |
| COc1c2occc2c(OC)c2c(=O)c(CN3CCOCC3)c(/C=C/c3ccc(Cl)cc3)oc12 | 3320 nM | 2450 nM | 0% | 1940 nM | 2380 nM | 2850 nM | 3280 nM | 2240 nM | 1240 nM | 2410 nM | 2790 nM | 3240 nM | 1770 nM | 1280 nM | 2920 nM | 2840 nM | 2470 nM | 2100 nM | 3050 nM | 2340 nM | GI50 (NCI-H460): 2050 nM; GI50 (786-0): 3090 nM; GI50 (A549): 2850 nM; GI50 [7]: 2360 nM; GI50 [8]: 2760 nM; GI50 [9]: 3120 nM; GI50 (KM12): 2100 nM; GI50 (SK-OV-3): 3560 nM; GI50 (NCI-H23): 3000 nM; GI50 [10]: 2780 nM; GI50 (M14): 2760 nM; inhibition [12]: 6%; GI50 (SK-MEL-2): 1650 nM; GI50 [13]: 2780 nM; GI50 (MDA-MB-435): 2050 nM; GI50 [14]: 2010 nM; GI50 (HT-29): 2690 nM |
